Here are results for 13 compounds from ChEMBL document CHEMBL1157201, “1,5-Disubstituted 1,2,3-triazoles as cis-restricted analogues of combretastatin A-4: Synthesis, molecular modeling and evaluation as cytotoxic agents and inhibitors of tubulin” (Bioorg Med Chem, 2008).

The nature of experiment [1]: Cytotoxicity against human SKOV cells assessed as [3H]thymidine incorporation after 72 hrs by microplate scintillation counter. Type of experiment: functional, cell-based. An outline of the steps:
(§1)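 RPMI 1640 with 2 mM L-glutamine, plus 5% FCS (WM35, WM239) or 10% FCS (SKOV, OVCAR, MDA-MB231, SK-BR 3); SK-BR 3 medium also had 12,5 µM insulin. 1 µCi [3H]thymidine label for the final 24 h. Controls got solvent-only medium. Values are medians of three experiments.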

The test system of experiment [2] is K562. Kind of experiment: Cytotoxicity against human K562 cells after 5 days by MTT assay. Type of experiment: functional, cell-based. Conditions: K562, 120 h. In short, it runs like this: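 K562 chronic myelogenous leukemia cells grown in antibiotic-free RPMI with 2-mercaptoethanol (2 μM), L-glutamine (2 mM) and 10% FCS, seeded at ca 40,000 cells/mL. DMSO-dissolved drug added as a serial dilution series, with a drug-free control. Incubated 37 °C, 5% CO2. MTT (3 mg/mL in PBS) added for 3 h, formazan dissolved in DMSO, OD read at 540 and 690 nm. IC50 derived graphically as percentage of control growth.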
(Formazan colour is commonly taken as a measure of viable cells.)

Experiment [3] relates to SK-BR-3. Kind of experiment: Cytotoxicity against human SK-BR3 cells assessed as [3H]thymidine incorporation after 72 hrs by microplate scintillation counter. The experiment is classed as functional, cell-based. In short, it runs like this:
as §1

Experiment [4] can be described thus: Cytotoxicity against human WM239 cells assessed as [3H]thymidine incorporation after 72 hrs by microplate scintillation counter. Type of experiment: functional, cell-based. In short, it runs like this: as §1
On the technique in general: Uptake of a labelled nucleoside into DNA is a usual measure of proliferation.

A short description of experiment [5]: Cytotoxicity against human WM35 cells assessed as [3H]thymidine incorporation after 72 hrs by microplate scintillation counter. Type of experiment: functional, cell-based. In short, it runs like this: as §1
In experiment [6] the test system is OVCAR. Put plainly: Cytotoxicity against human OVCAR cells assessed as [3H]thymidine incorporation after 72 hrs by microplate scintillation counter. The experiment is classed as functional, cell-based. An outline of the steps: as §1
For experiment [7], the system named is MDA-MB-231. Kind of experiment: Cytotoxicity against human MDA-MB-231 cells assessed as [3H]thymidine incorporation after 72 hrs by microplate scintillation counter. The experiment is classed as functional, cell-based. An outline of the steps:
as §1

Experiment [8] deals with Tubulin (Sus scrofa, UniProt P02554+P02550). Kind of experiment: Inhibition of pig brain tubulin polymerization. An outline of the steps:
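Porcine brain tubulin stored at -78 °C. Mixed with Mes buffer (0.1 M Mes, 1 mM EGTA, 0.5 mM MgCl2, pH 6.6) and GTP (stock 5 mM) plus drug in DMSO, in a plate prechilled 30 min at 4 °C. Absorbance at 350 nm followed 60 min at 25 °C against drug-only blanks and untreated controls. IC50 derived graphically as percentage of control assembly.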

`COc1ccc(/C=C\c2cc(OC)c(OC)c(OC)c2)cc1O` [COMBRETASTATIN A4]: the IC50 was 3.3 nM in experiment [1]; 10 nM in experiment [2]; 5.1 nM in experiment [3]; 2.8 nM in experiment [4]; 2.5 nM in experiment [5]; 3.3 nM in experiment [6]. In addition, the IC50 in experiment [7] came out at 6 nM.
Consider `COc1ccc(-c2cnnn2-c2cc(OC)c(OC)c(OC)c2)cc1O`, for which the IC50 in experiment [8] amounted to 12600 nM.
Take `COc1ccc(-c2cnnn2-c2cc(OC)c(OC)c(OC)c2)cc1Br`: the values for the IC50 in experiment [2] and in experiment [8] were 57 nM and over 20000 nM, respectively.
In turn, `COc1ccc(-n2nncc2-c2cc(OC)c(OC)c(OC)c2)cc1` came in with an IC50 in experiment [2] of 4000 nM.
For the compound `COc1ccc(-c2cnnn2-c2cc(OC)c(OC)c(OC)c2)cc1[N+](=O)[O-]`, the IC50 in experiment [2] was 460 nM; in experiment [8], over 20000 nM.
For the compound `COc1ccc(-n2nncc2-c2cc(OC)c(OC)c(OC)c2)cc1O`, the results for the half-inhibitory concentration (IC50) in experiment [2] and in experiment [8] were 410 nM and 14000 nM, respectively.
In experiment [2], `COc1ccc(-n2nncc2-c2cc(OC)c(OC)c(OC)c2)cc1[N+](=O)[O-]` registered an IC50 of over 10000 nM.
Same read-out and setting: next, `COc1ccc(-c2cn(-c3cc(OC)c(OC)c(OC)c3)nn2)cc1[N+](=O)[O-]`: over 10000 nM.
On to `COc1ccc(-c2cn(-c3cc(OC)c(OC)c(OC)c3)nn2)cc1N`, for which the IC50 in experiment [2] is 1300 nM; in experiment [8] it was over 20000 nM.
In turn, `COc1ccc(-n2nncc2-c2cc(OC)c(OC)c(OC)c2)cc1Br` came in with an IC50 in experiment [2] of 3600 nM.
As for `COc1ccc(-n2nncc2-c2cc(OC)c(OC)c(OC)c2)cc1N`, the results for the IC50 in experiment [2] and in experiment [8] were 570 nM and over 20000 nM, respectively.
On to `COc1ccc(-c2cnnn2-c2cc(OC)c(OC)c(OC)c2)cc1N`, for which the half-inhibitory concentration (IC50) amounted to 4.9 nM in experiment [1]; 11 nM in experiment [2]; 4 nM in experiment [3]; 5.1 nM in experiment [4]; 3.9 nM in experiment [5]; 4.7 nM in experiment [6]. The values for the IC50 in experiment [8] and in experiment [7] were 4800 nM and over 10 nM, respectively.
With `COc1ccc(-c2cnnn2-c2cc(OC)c(OC)c(OC)c2)cc1`, the IC50 in experiment [2] was determined as 27 nM; in experiment [8], 7000 nM.

What is called IC50 is the concentration at which inhibition is half-maximal.
